The text below walks through data of ChEMBL document CHEMBL1123816, “Synthesis and antidepressant properties of novel 2-substituted 4,5-dihydro-1H-imidazole derivatives” (J Med Chem, 1987).

Structures are written as SMILES. Active and inactive are the calls of the source. No cut-off for these calls is given here.

In experiment [1] the test system is Mus musculus. The experiment in a line: Effective dose required to antagonise clonidine-induced antinociception(ACA) in mouse by peroral administration;Values ranges from: 0.5-3.8. The class given is functional. Conditions: po.
Experiment [2] is filed under the species Rattus norvegicus. The experiment can be described thus: Inhibition of [3H]5-HT uptake into rat brain synaptosomes in vitro. The class given is functional. Summed up: (§1)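 Male Sprague–Dawley rat cerebral cortex (180–240 g) homogenized in 0.32 M sucrose; crude P2 synaptosomes. Preincubated 5 min at 25 °C in modified Krebs–Ringer phosphate with ascorbic acid, EDTA and nialamide. Uptake run 5 min with 0.1 μM final [3H]-5-HT or [3H]NE, stopped by ice-cold saline and filtration. Nonspecific uptake taken at 4 °C. Scintillation counting; IC50 with 95% confidence limits.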

Experiment [3] is filed under the species Rattus norvegicus. The experiment can be described thus: Inhibition of [3H]norepinephrine uptake into rat brain synaptosomes in vitro;Values ranges from: 8.6-21. Format: functional. Put shortly: as §1
Experiment [4] has as its system Mus musculus. The experiment can be described thus: Effective dose required for inhibition of tetrabenazine-induced ptosis in mouse by peroral administration. The class given is functional. The note with it: po. Summed up: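 Swiss Webster mice; test compound in 0.9% NaCl (10 mL/kg) given po 30 min before ip tetrabenazine methanesulfonate (50 mg/kg, in 0.9% NaCl with moderate heating). Ptosis scored subjectively 30 min after tetrabenazine on a 0–4 scale (0 = complete eye closure, 4 = no closure). ED50 with 95% confidence limits from quantal dose–response analysis.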

The species named for experiment [5] is Rattus norvegicus. The experiment in a line: Inhibition of [3H]dopamine uptake into rat brain synaptosomes in vitro. The class given is functional. Summed up: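 Male Sprague–Dawley rat corpus striatum (180–240 g) homogenized in 0.32 M sucrose; P2 synaptosomes. Preincubated 5 min at 25 °C in modified Krebs–Ringer phosphate with ascorbic acid, EDTA and nialamide. Uptake run 5 min with 0.1 μM final [3H]dopamine, ended by cold saline and GF/B filtration. Nonspecific uptake measured at 4 °C. IC50 with 95% confidence limits.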

Experiment [6] has as its system Rattus norvegicus. The experiment in a line: Minimum effective dose required for inhibition of serotonin uptake was determined by PCA method in rat by peroral administration. Format: functional. The note with it: po, read-out: MED. Summed up: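 Fasted male Sprague–Dawley rats (160–200 g) given test compound orally in water (10 mL/kg) 15 min before p-chloroamphetamine 3 mg/kg ip. Forebrain taken 3 h later, extracted in acidified butanol then heptane/0.1 N HCl. Serotonin in aqueous phase measured fluorometrically after o-phthalaldehyde condensation (excitation 360 nm). Minimum effective dose reported.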

Experiment [7] addresses T1, Adrenergic receptor alpha-2 (Rattus norvegicus, UniProt P22086+P19328+P22909).
T1 sequence (P22086 whole entry): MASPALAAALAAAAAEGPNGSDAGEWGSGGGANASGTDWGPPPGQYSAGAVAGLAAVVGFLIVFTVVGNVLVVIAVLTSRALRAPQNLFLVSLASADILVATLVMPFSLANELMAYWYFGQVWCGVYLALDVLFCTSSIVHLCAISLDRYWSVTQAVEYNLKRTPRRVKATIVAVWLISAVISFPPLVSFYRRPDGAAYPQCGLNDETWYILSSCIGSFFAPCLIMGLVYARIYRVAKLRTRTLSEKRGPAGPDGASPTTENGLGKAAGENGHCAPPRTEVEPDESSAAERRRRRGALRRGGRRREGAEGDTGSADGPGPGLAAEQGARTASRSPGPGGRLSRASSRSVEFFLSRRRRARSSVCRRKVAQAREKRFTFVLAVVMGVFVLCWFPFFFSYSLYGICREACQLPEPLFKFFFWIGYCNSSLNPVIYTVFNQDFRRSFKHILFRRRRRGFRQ
T1 sequence (P19328 whole entry): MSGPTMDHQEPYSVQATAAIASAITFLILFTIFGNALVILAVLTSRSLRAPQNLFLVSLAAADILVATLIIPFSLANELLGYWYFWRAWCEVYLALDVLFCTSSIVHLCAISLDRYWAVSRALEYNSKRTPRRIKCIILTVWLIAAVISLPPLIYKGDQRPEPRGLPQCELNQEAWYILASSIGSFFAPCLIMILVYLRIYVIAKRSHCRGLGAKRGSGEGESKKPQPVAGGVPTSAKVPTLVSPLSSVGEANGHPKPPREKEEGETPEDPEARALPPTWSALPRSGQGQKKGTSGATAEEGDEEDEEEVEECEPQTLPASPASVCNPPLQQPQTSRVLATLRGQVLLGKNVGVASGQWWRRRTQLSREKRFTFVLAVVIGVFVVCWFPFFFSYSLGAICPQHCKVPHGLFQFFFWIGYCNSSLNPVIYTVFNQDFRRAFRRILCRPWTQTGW
T1 sequence (P22909 whole entry): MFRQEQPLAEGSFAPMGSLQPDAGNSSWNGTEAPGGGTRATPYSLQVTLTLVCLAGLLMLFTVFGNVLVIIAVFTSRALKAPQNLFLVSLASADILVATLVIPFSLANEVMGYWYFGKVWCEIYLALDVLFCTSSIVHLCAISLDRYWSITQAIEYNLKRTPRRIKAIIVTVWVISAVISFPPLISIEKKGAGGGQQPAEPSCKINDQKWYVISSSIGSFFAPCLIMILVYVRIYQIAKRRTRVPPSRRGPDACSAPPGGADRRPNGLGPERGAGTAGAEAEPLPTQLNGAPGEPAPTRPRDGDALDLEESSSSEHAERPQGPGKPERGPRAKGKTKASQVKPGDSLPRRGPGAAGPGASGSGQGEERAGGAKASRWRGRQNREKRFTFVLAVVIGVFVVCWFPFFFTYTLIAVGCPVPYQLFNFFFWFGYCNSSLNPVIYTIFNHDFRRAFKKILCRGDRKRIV
The experiment can be described thus: Ability to displace [3H]clonidine from alpha-2 adrenergic receptor in rat brain homogenates in vitro. Format: tissue-based.

For experiment [8], the target named is T1, Adrenergic receptor alpha-2. The experiment in a line: In vitro antagonistic activity against alpha-2 adrenergic receptor in isolated electrically stimulated rat vas deferens (clonidine-induced decrease in twitch height). The class given is functional, tissue-based.
The target of experiment [9] is T2, Adrenergic receptor alpha-2 (Rattus norvegicus) (UniProt P22086+P19328+P22909). The experiment in a line: In vitro antagonistic activity against alpha-2 adrenergic receptor in isolated electrically stimulated rat vas deferens (clonidine-induced decrease in twitch height) at 500 uM concentration.;IA is Inactive, no antagonism at 500 uM. The class given is functional.

For experiment [10], the species on record is Rattus norvegicus. The experiment can be described thus: Inhibition of [3H]5-HT uptake into rat brain synaptosomes in vitro;Values ranges from: 0.14-0.22. The class given is functional. Put shortly:
(§2)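 Male Sprague–Dawley rat (180–240 g) cortex (NE, 5-HT) or striatum (DA) crude P2 synaptosomes in 0.32 M sucrose. Preincubated 5 min at 25 °C with drug in Krebs–Ringer phosphate containing ascorbate, EDTA, nialamide; 0.1 μM final [3H]amine added for 5 min. Stopped by cold saline and GF/B filtration; nonspecific uptake at 4 °C. IC50 with 95% limits computed.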

The species named for experiment [11] is Rattus norvegicus. The experiment can be described thus: Inhibition of [3H]dopamine uptake into rat brain synaptosomes in vitro;Values ranges from: 0.09-0.18. Format: functional. Summed up: as §2
The species named for experiment [12] is Rattus norvegicus. The experiment in a line: Inhibition of [3H]norepinephrine uptake into rat brain synaptosomes in vitro;Values ranges from: 0.01-0.07. Format: functional. Summed up: as §2
Experiment [13] concerns Mus musculus. The experiment in a line: Effective dose required for inhibition of tetrabenazine-induced ptosis in mouse by peroral administration;Values ranges from: 1.8-9.3. Conditions: po. Format: functional.
For experiment [14], the target named is T2, Adrenergic receptor alpha-2 (Rattus norvegicus). The experiment can be described thus: In vitro antagonistic activity against alpha-2 adrenergic receptor in isolated electrically stimulated rat vas deferens (clonidine-induced decrease in twitch height) at 500 uM concentration. IA is Inactive, no antagonism at 500 uM. Format: functional.
For experiment [15] the target is unchanged. The experiment in a line: In vitro antagonistic activity against alpha-2 adrenergic receptor in isolated electrically stimulated rat vas deferens (clonidine-induced decrease in twitch height) at 500 uM concentration;IA is Inactive, no antagonism at 500 uM. The class given is functional.
Experiment [16] shares this target. The experiment can be described thus: In vitro antagonistic activity against alpha-2 adrenergic receptor in isolated electrically stimulated rat vas deferens (clonidine-induced decrease in twitch height)at 500 uM concentration. IA is Inactive, no antagonism at 500 uM. The class given is functional.

On to `c1ccc2c(c1)OCC(C1=NCCN1)O2` (centres undefined) [IDAZOXAN], for which the 50% effective dose (ED50) – broadly, the midpoint of the dose-response relation – in experiment [1] is 1.3 mg/kg; in [4], > 30 mg/kg. Further, the IC50 (as a rule, the concentration at which inhibition is half-maximal) in experiment [2] is > 30000 nM; in [3], 13000 nM; in experiment [5] it was > 30000 nM. Further, the minimal effective dose in experiment [6] is > 30 mg/kg.

Turning to `C[C@@H]1c2ccccc2CC[C@@H]1CC1=NCCN1.Cl`, in experiment [7], the inhibitory constant (Ki) (commonly a dissociation constant, usually derived from enzyme kinetics or from competition with a known ligand) is 135 nM. Moreover, in [8], the pA2 (as a rule, a measure of antagonist potency on a negative log scale) was 7.22.

In experiment [7], `CC(C1=Cc2ccccc2CC1)C1=NCCN1.Cl` (centres undefined) displayed an inhibition constant (Ki) of 32 nM. The molecule also showed a pA2 in experiment [8] of 7.43.

Consider `CC1=C(CC2=NCCCN2)CCc2ccccc21.Cl`, for which the pA2 entry in experiment [9] was “inactive”. For the same molecule, the Ki in experiment [7] is 334 nM.

For the molecule `Cl.c1ccc2cc(CC3=NCCN3)ccc2c1`, in experiment [7], the inhibition constant Ki is listed as 48 nM. Also, the pA2 in experiment [8] was determined as 7.67.

For `CC1=C(Cc2ncc[nH]2)CCc2ccccc21`, in [7], the inhibitory constant (Ki) was found to be 88 nM. This molecule displayed a pA2 in experiment [8] of 6.92.

Regarding `CN(C)CCCN1c2ccccc2CCc2ccccc21` [IMIPRAMINE], the IC50 in experiment [10] was found to be 180 nM; in [11] it was 130 nM; in experiment [12], 30 nM. Moreover, in experiment [6], the minimal effective dose amounted to 30 mg/kg. Besides, it took a dose of 4.1 mg/kg to reach the 50% effect level in experiment [13] (ED50).

On to `CC1=C(CC2=NCC(C)N2)CCc2ccccc21.Cl` (centres undefined), for which, in [14], the pA2 entry is “inactive”. Moreover, in experiment [7], the inhibition constant Ki is reported as > 800 nM.

In turn, `CC1=C(CC2=NCCN2)Cc2ccccc21.Cl` displayed an inhibition constant Ki in experiment [7] of 6.9 nM. Moreover, the pA2 in experiment [8] is given as 7.71.

As for `C1=C(CC2=NCCN2)Cc2ccccc21.Cl`, the inhibitory constant (Ki) in experiment [7] worked out at 76 nM. Moreover, in experiment [8], the pA2 is given as 7.19.

For the molecule `CCN1CCN=C1CC1=C(C)c2ccccc2CC1.Cl`, in [15], the pA2 entry was “inactive”. The inhibitory constant (Ki) in [7] is listed as 548 nM.

Consider `C[C@H]1c2ccccc2CC[C@@H]1CC1=NCCN1.Cl`, for which the inhibition constant Ki in experiment [7] is recorded as 401 nM.

Turning to `CC1=C(CC2=NCCN2C)CCc2ccccc21.Cl`, the pA2 entry in [16] was “inactive”. For the same molecule, the Ki in experiment [7] is recorded as 436 nM.

`Cc1c(CC2=NCCN2)ccc2ccccc12.Cl` showed a Ki in [7] of 6.6 nM. Also, the pA2 in experiment [8] is reported as 7.35.
